# Results reported in the RNAGym collection of RNA variant scans (doi:10.1101/gad.245936.114).
# Variants at the floor of the assay were thinned out.
# B1: tRNA (parent)
# chain: CUCUCGGUAGCCAAGUUGGUUUAAGGCGCAAGACUUUAAUUUAUCACUACGAAAUCUUGAGAUCGGGCGUUCGACUCGCCCCCGGGAGAUUUUUUCCUCGAGCAA
# Variants of: B1
# Assay: nonsense suppression (GFP-seq) (ratio to wild type); higher = more function; SUP4oc tRNA, yeast GFP reporter sort-seq
# How it was run: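 Each variant's nonsense suppression (GFPSEQ) is a cell-share-weighted bin median GFP/RFP relative to the unmutated parent tRNA. Yeast with genome-integrated tRNA variants from a ~3% random-mutation library, a galactose-driven GFP ochre reporter and RFP were grown in raffinose/galactose medium with 80 mg/L adenine, then sorted into GFP/RFP bins for Illumina sequencing. Variants needed ≥100 reads and ≥30 cells.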
row,Variant,nonsense suppression
1,CUCUCGGUAGCCAAGUUGGUCUAAGGCGCAAGACUUUAAUUUAUCACUACGAAAUCUUGAGAUCGGGCGUUCGACUCCCCCCCGGGAGAUUUUUUCCUCGAGCAA [U21C G78C],0.211
2,CUCUCGGUAGCCAAGUUGGUCUAAGGCGCAAGACUUUAAUUUAUCACUACGAAAUCUUGAGAUCGGGCGUUCGACUCUCCCCCGGGAGAUUUUUUCCUCGAGCAA [U21C G78U],0.442
3,CUCUCGGUAGCCAAGUUGGUCUAAGGCGUAAGACUUUAAUUUAUCACUACGAAAUCUUGAUAUCGGGCGUUCGACUCGCCCCCGGGAGAUUUUUUCCUCGAGCAA [U21C C29U G61U],0.518
4,CUCUCGGUAGCCAAGUUGGUCUAAGGCGCAAGACUUUAAUUUAUCACUACGAAAUCUUGAGAACGGGCGUUCGACUCGCCCCCGGGAGAUUUUUUCCUCGAGCAA [U21C U63A],1.12
5,CUCUCGGUAGCCAAGUUGGUCUAAGGCGCAAGACUUUAAUUUAUCACUACGAAAUCUUGAGAGCGGGCGUUCGACUCGCCCCCGGGAGAUUUUUUCCUCGAGCAA [U21C U63G],0.805
6,CUCUCGGUAGCCAAGUUGGUCUAAGGCGCAAGACUUUAAUUUAUCACUACGAAAUCUUGAAAUCGGGCGUUCGACUCGCCCCCGGGAGAUUUUUUCCUCGAGCAA [U21C G61A],0.881
7,CUCUCGGUAGCCAAGUUGGUCUAAGGCUCAUGGCUUUAAUUUAUCACUACGAAAUCUUGAGAUCGGGCGUUCGACUCUACCCCGGGAGAUUUUUUCCUCGAGCAA [U21C G28U A31U A33G G78U C79A],≤ 0.026
8,CUCUCGGUAGCCAAGUUGGUGUACGGCGCAAGACUUUAAUUUAUCACUACGAAAUCUUGAGAUCGGGCGUUCGACUCGCCCCCGGGAGAUUUUUUCCUCGAGCAA [U21G A24C],0.493
9,CUCUCGGUAGCCAAGUUGGUGUAUGGCGCAAGACUUUAAUUUAUCACUACGAAAUCUUGAGAUCGGGCGUUCGACUCGCCCCCGGGAGAUUUUUUCCUCGAGCAA [U21G A24U],0.0683
10,CUCUCGGUAGCCAAGUUGGUCUAAGGUGCAAGACUUUAAUUUAUCACUACGAAAUCUUGAGAUCGGGCGUUCGACUCGCCCCCGGGAGAUUUUUUCCUCGAGCAA [U21C C27U],0.154
11,CUCUCGGUAGCCAAGUUGGUCUAAGGCGCAAGACUUUAAUUUAUCACUACGAAAUCCUGAGAUCGGGCGUUCGACUCGCUCCCGAGAGAUUUUUUCCUCGAGCAA [U21C U57C C80U G85A],≤ 0.026
12,CUCUCGGUAGCCAAGUUGGUCUAAGGCGCAAGACUUUAAUUUAUCACUACGAAAUCUUGAACUCGGGCGUUCGACUCGCCCCCGGGAGAUUUUUUCCUCGAGCAA [U21C G61A A62C],0.0269
13,CUCUCGGUAGCCAAGUUGGUCUAAGGCGCAAGACUUUAAUUUAUCACUACGAAAUCUUGAGGUCGGGCGUUCGACUCGCCCCCGGGAGAUUUUUUCCUCGAGCAA [U21C A62G],0.0282
14,CUCUCGGUAGCCAAGUUGGUGUCAGGCGCAAGACUUUAAUUUAUCACUACGAAAUCUUGAGAUCGGGCGUUCGACUCGCCCCCGGGAGAUUUUUUCCUCGAGCAA [U21G A23C],≤ 0.026
15,CUCUCGGUAGCCAAGUUGGUCUAAGGCGCAAGACUUUAAUUUAUCACUACGAAAUCUUGAGAUCGGGCGUUCGACUCGCCUCCGGGAGAUUUUUUCCUCGAGCAA [U21C C81U],1.14
16,CUCUCGGUAGCCAAGUUGGUCUAAGGCGCAAGACUUUAAUUUAUCACUACGAAAUCUUGAGAUCGGGCCUUCGACUCGCCCCCGGGAGAUUUUUUCCUCGAGCAA [U21C G69C],≤ 0.026
17,CUCUCGGUAGCCAAGUUGGUCUAAGGCGCAAGACUUUAAUUUAUCACUACGAAAUCUUGAGAUCGGGCGUUCGACUCGCCCUCGGGAGAUUUUUUCCUCGAGCAA [U21C C82U],1.15
18,CUCUCGGUAGCCAAGUUGGUGUAAGGCGCAAGACUUUAAUUUAUCACUACGAAAUCUUGAGAUCGGGCGUUCGACUCGCCCCCGGGAGAUUUUUUCCUCGAGCAA [U21G],1.04
19,CUCUCGGUAGCCAAGUUGGUCUAAGGCGCAAGACAUUAAUUUAUCACUACGAAAUCUUGAGAUGGCGCGUUGGACUCGCCCCCGGGAGAUUUUUUCCUCGAGCAA [U21C U35A C64G G66C C72G],≤ 0.026
20,CUCUCGGUAGCCAAGUUGGUCUAAAACGCAAGACUUUAAUUUAUCACUACGAAAUCUUGAGAUCGGGCGUUCGACUCGCCCCCGGGAGAUUUUUUCCUCGAGCAA [U21C G25A G26A],≤ 0.026
21,CUCUCGGUAGCCAAGUUGGUCUAAGGCGCAAGACUUUAAUUUAUCACUACGAAAUCUUGAGAUCGGGCGUUCGACCCGCCCCCGGGAGAUUUUUUCCUCGAGCAA [U21C U76C],1.06
22,CUCUCGGUAGCCAAGUUGGUCUAAGUCGCAAGACUUUAAUUUAUCACUACGAAAUCUUGAGAUCGGACGUUCGACUCGCGCCCGGGAGAUUUUUUCCUCGAGCAA [U21C G26U G67A C80G],≤ 0.026
23,CUCUCGGUAGCCAAGUUGGUCUAAGGCGCAAGACUUUAAUUUAUCACUACGAAAUCUUGAGAUCGGACGUUCGACUCGCCCCCGGGAGAUUUUUUCCUCGAGCAA [U21C G67A],0.0282
24,CUCUCGGUAGCCAAGUUGGUCUAAGGCGCAAGACUUUAAUUUAUCACUACGAAAUGUUGAGAUCGGGCGCUCGAGUCGCCCCCGGGAGAUUUUUUCCUCGAGCAA [U21C C56G U70C C75G],≤ 0.026
25,CUCUCGGUAGCCAAGUUGGUCAAAGGCGCAAGACUUUAAUUUAUCACUACGAAAUCUUGAGAUCGGGCGUUCGACUCGCCCCCGGGAGAUUUUUUCCUCGAGCAA [U21C U22A],1.14
26,CUCUCGGUAGCCAAGUUGGUCUAAGGCGCAAUACUUUAAUUUAUCACUACGAAAUCUCGAGAUCGGGCGUUCGACUCGCCCCCGGGAGAUUUUUUCCUCGAGCAA [U21C G32U U58C],≤ 0.026
27,CUCUCGGUAGCCAAGUUGGUCUAAGGCGCAAGACUUUAAUUUAUCACUACGAAAUUUUGAGAUCGGGCGUUCGACUCGCCCCCGGGAGAUUUUUUCCUCGAGCAA [U21C C56U],0.174
